MBD2 inh: inhibitors of human MBD2 binding to methylated oligonucleotide | 0.31% of 370,000 active | TR-FRET | inhibition, % at 4.4 µM | AID 686964; in the data active = inhibition above about 13%
UHRF1 binding: UHRF1 methyl-DNA binding inhibition. inhibition, % at 4.4 µM. AID 687016. Q96T88. UHRF1 binding to methylated oligo, TR-FRET. 0.75% of 370,000 active; in the data active = inhibition above about 21%;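 note: UHRF1 SRA domain binding a hemimethylated CpG hairpin DNA probe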
TDP2 absorb: blocks human TDP2 phosphodiesterase activity; O95551; recombinant TDP2, T5PNP hydrolysis, p-nitrophenol absorbance 415 nm; inhibition, % at 12.8 µM; 0.34% of 370,000 active; AID 720702;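 active = inhibition above the mean of all tested compounds plus 3 SD, set per campaign, cut at about 25% in these data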
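Test system: human TDP2 enzyme; Input: 120 nM TDP2 per well; Buffer or medium: Mg2+-containing Tris-HCl buffer, pH 7.5; Reagent: 5 mM T5PNP; Dosing: 12.8 µM single point, 1% DMSO; Incubation: reaction 2 h, 37 °C; Detection: p-Nitrophenol epi absorbance; Read-out: % inhibition relative to enzyme-containing and enzyme-free wells; Replicates: single well per compound.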
LEDGF integ inh: blocks HIV-1 LEDGF/p75-dependent DNA integration. inhibition, % at 3.7 µM. TR-FRET IN-LEDGF/p75 DNA integration, Eu/Cy5. 0.64% of 370,000 active. AID 743269;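 active = inhibition above the screen-wide mean plus 3 SD, cut at about 13% in these data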;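 note: signal is the Cy5 over europium emission ratio at 671 and 618 nm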
NSD2 HMT inh: blocks human histone methyltransferase NSD2; NSD2 peptide methylation, AlphaScreen, 120 min; inhibition, % at 12.5 µM; 0.54% of 310,000 active; in the data active = inhibition above about 50%
Target sequence (O96028 whole entry, looked up): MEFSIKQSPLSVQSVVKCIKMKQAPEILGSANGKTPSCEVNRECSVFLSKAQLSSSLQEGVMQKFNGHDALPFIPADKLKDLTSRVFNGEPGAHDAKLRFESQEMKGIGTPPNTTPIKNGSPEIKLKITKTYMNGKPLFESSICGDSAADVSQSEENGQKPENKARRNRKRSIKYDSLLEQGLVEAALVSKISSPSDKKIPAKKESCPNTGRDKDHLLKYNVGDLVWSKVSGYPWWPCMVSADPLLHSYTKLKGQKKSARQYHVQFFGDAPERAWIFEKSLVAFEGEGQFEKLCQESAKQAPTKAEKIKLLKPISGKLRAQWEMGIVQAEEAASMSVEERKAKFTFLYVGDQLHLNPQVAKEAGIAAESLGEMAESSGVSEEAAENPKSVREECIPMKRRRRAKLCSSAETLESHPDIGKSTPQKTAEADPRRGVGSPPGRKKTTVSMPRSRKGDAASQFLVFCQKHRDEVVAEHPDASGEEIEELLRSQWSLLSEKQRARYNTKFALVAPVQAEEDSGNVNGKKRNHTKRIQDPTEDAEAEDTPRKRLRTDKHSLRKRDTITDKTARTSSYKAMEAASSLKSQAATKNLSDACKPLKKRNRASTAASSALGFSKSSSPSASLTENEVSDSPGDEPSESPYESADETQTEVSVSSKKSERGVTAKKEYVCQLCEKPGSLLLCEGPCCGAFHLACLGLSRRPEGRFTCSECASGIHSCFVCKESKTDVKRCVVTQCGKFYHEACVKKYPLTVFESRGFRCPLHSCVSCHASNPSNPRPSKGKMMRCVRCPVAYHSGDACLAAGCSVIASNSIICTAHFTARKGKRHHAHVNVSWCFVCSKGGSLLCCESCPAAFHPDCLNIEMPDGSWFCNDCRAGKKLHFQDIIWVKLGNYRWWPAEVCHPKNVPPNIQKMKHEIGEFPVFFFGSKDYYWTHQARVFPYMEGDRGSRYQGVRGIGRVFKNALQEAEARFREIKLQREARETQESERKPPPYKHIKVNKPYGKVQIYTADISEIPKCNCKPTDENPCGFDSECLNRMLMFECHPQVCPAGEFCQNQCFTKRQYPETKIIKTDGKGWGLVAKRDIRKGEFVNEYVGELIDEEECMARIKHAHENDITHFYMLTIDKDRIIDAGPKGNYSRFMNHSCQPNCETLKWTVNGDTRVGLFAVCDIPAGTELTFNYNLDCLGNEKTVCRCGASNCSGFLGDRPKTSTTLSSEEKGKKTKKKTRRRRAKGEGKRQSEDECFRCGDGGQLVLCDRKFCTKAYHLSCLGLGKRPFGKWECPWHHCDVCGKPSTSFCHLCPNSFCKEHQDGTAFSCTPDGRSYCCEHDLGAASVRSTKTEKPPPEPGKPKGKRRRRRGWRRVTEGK
Casp6 inh: caspase-6 (human) enzyme inhibition; inhibition, % at 12.5 µM; P55212; purified caspase-6, Z-VEID-R110 cleavage fluorescence; 0.53% of 350,000 active;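 active = mean inhibition across replicates at least about 35%, with every replicate also reaching that limit, limit read from the data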
TDP2 confirm: human TDP2 inhibition, confirmation | AID 743263 | 22% of 1,100 active | shares compounds with TDP2 absorb | recombinant human TDP2, absorbance read-out | inhibition, % at 12.8 µM; in the data active = inhibition above about 25%
IN multimer up: counter-screen for LEDGF/p75 integration inhibitors: HIV-1 integrase multimerization activators. shares compounds with LEDGF integ inh. TR-FRET HIV-1 integrase multimerization, biochemical. activation, % at 7.7 µM. 17% of 2,000 active; in the data active = activation above about 8.9%
TRFRET interf: TR-FRET optical interference, LEDGF/p75 integration counter-screen | shares compounds with LEDGF integ inh | inhibition, % at 7.7 µM | TR-FRET optical interference counterscreen, HIV-1 IN multimerization | AID 1053135 | 2,000 tested, under 10 active;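 active = inhibition above the mean over all tested compounds plus 3 SD, which no compound reached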
LEDGF integ conf: LEDGF/p75-dependent HIV-1 integration inhibition, confirmation | shares compounds with LEDGF integ inh | TR-FRET LEDGF/p75-dependent HIV-1 integration, biochemical | inhibition, % at 3.7 µM | 36% of 2,000 active | AID 1053136; in the data active = inhibition above about 14%
Alpha artifact: counter-screen for NSD2 inhibitors: AlphaScreen artifacts; shares compounds with NSD2 HMT inh; AID 1053174; AC35, µM (titrated, usually from 10 µM); 9.4% of 1,500 active; AlphaScreen artifact counterscreen, preloaded methylated H4 peptide; call rule not given here
Large screens that a line does not name were inactive (follow-up assays come after a bar, where shown). Most compounds without a hit are left out; they make up all but 1.8% or so of the library.

O=C(Nc1ccc(Cl)cc1)N[C@@H]1CC[C@H](CCn2cc(-c3ccccc3F)nn2)O[C@@H]1CO	none (no result: MBD2 inh, UHRF1 binding, TDP2 absorb, LEDGF integ inh, NSD2 HMT inh)
C[C@@H]1CN([C@@H](C)CO)S(=O)(=O)c2ccc(Br)cc2O[C@H]1CN(C)S(=O)(=O)c1ccc(F)cc1	none (no result: MBD2 inh, UHRF1 binding, TDP2 absorb, LEDGF integ inh, NSD2 HMT inh)
COc1ccc(CNC(=O)C[C@H]2CC[C@H](NC(=O)c3cccc(F)c3)[C@@H](CO)O2)cc1	none (no result: MBD2 inh, UHRF1 binding, TDP2 absorb, LEDGF integ inh, NSD2 HMT inh)
Cn1c(SCC(=O)N2CCOCC2)nnc1-c1ccncc1	none
Cc1[nH][nH]c(=O)c1C(c1ccc(-c2ccccc2C(=O)O)o1)c1c(C)[nH][nH]c1=O	TDP2 absorb 45.4, NSD2 HMT inh 78.4 (no result: Casp6 inh) | TDP2 confirm 39.2 | Alpha artifact inactive
CCCCn1c(NC(=O)c2ccc(Br)o2)c(S(=O)(=O)c2ccccc2)c2nc3ccccc3nc21	TDP2 absorb 66.8, LEDGF integ inh 17.0, NSD2 HMT inh 103.7 (no result: Casp6 inh) | TDP2 confirm inactive | IN multimer up inactive | TRFRET interf inactive | LEDGF integ conf 21.1 | Alpha artifact inactive
CNC[C@H]1[C@@H](c2ccc(C#CCC3CCCC3)cc2)[C@@H](CO)N1C(=O)C1CCC1	none (no result: MBD2 inh, UHRF1 binding, TDP2 absorb, LEDGF integ inh, NSD2 HMT inh)
CCCNC(=O)N1[C@H](C#N)[C@H](c2ccc(-c3cccc(OC)c3)cc2)[C@@H]1CO	none (no result: MBD2 inh, UHRF1 binding, TDP2 absorb, LEDGF integ inh, NSD2 HMT inh)
Cc1cccc(N=C2C(=O)Nc3c(Cl)cccc32)c1	none
O=C(Nc1cccc(F)c1)N1CC(=O)N2[C@H](C1)[C@@H](c1ccc(-c3ccc(F)cc3)cc1)[C@@H]2CO	none (no result: MBD2 inh, UHRF1 binding, TDP2 absorb, LEDGF integ inh, NSD2 HMT inh)
O=C(Cn1cc(C(F)(F)F)ccc1=O)N1CCCc2ccccc21	none
CCOC(=O)C1=C(COC(=O)c2ccc([N+](=O)[O-])s2)NC(=O)NC1C (stereo not drawn)	TDP2 absorb 38.7, LEDGF integ inh 31.1, NSD2 HMT inh 103.6, Casp6 inh 89.4 | TDP2 confirm 41.5 | IN multimer up inactive | TRFRET interf inactive | LEDGF integ conf 60.6 | Alpha artifact inactive
C=CCN(CC=C)C(=S)Nc1ccc2nsnc2c1	TDP2 absorb 71.6, LEDGF integ inh 57.8, NSD2 HMT inh 103.9 | TDP2 confirm 59.4 | IN multimer up inactive | TRFRET interf inactive | LEDGF integ conf inactive | Alpha artifact inactive
CC(C)C[C@@H](CNCC(=O)[C@H](Cc1c[nH]c2ccccc12)NC(=O)c1[nH]cnc1C(=O)N[C@@H](C)CN)NC(=O)c1nc[nH]c1C(=O)N[C@@H](CC(=O)O)C(=O)O	none (no result: NSD2 HMT inh)
Cc1ccc(NC2=CC(=O)C(=O)c3ccccc32)cc1	TDP2 absorb 69.7, LEDGF integ inh 22.9, NSD2 HMT inh 64.6 (no result: Casp6 inh) | TDP2 confirm 38.5 | IN multimer up 9.0 | TRFRET interf inactive | LEDGF integ conf 39.5 | Alpha artifact inactive
CN(C)/C=C/c1oc2ccc(O)cc2c1[N+](=O)[O-]	LEDGF integ inh 18 | IN multimer up 19 | TRFRET interf inactive | LEDGF integ conf inactive
Cc1ccc(C(C(=O)NC(C)(C)C)N(CC2CCCO2)C(=O)CCC(=O)Nc2ccccn2)cc1 (stereo not drawn)	none
CCCC(=O)C1=C(O)C(C(=O)OC)C(C)(C)CC1=Nc1ccc(N)cc1 (stereo not drawn)	none (no result: Casp6 inh)
Nc1ccc2c(c1)C(=O)C(=O)c1ccccc1-2	TDP2 absorb 97.6, NSD2 HMT inh 112.5 (no result: Casp6 inh) | TDP2 confirm 87.0 | Alpha artifact inactive
Cc1ccccc1-c1cc2nc(NCc3cccnc3)n(C)c(=O)c2s1	LEDGF integ inh 91 | IN multimer up inactive | TRFRET interf inactive | LEDGF integ conf inactive
Cc1nnc(N/N=C/c2ccccc2C(F)(F)F)n1N	TDP2 absorb 52, LEDGF integ inh 45 | TDP2 confirm inactive | IN multimer up inactive | TRFRET interf inactive | LEDGF integ conf inactive
Cc1nnc(N/N=C/c2cccc(OCc3ccc(Cl)c(Cl)c3)c2)n1N	TDP2 absorb 62, LEDGF integ inh 57 (no result: Casp6 inh) | TDP2 confirm inactive | IN multimer up inactive | TRFRET interf inactive | LEDGF integ conf inactive
CCOC(=O)c1c(C)[nH]c(C)c1C(=O)CSc1nc2ccccc2[nH]1	none (no result: Casp6 inh)
Nn1cnnc1N/N=C\c1ccc(-c2ccccc2[N+](=O)[O-])o1	TDP2 absorb 65.8, LEDGF integ inh 38.5, NSD2 HMT inh 97.5 | TDP2 confirm 39.0 | IN multimer up inactive | TRFRET interf inactive | LEDGF integ conf inactive | Alpha artifact inactive
CCOc1ccc(NC(=S)Nc2ccc3nsnc3c2)cc1	TDP2 absorb 71.7, LEDGF integ inh 39.7, NSD2 HMT inh 135.5 (no result: Casp6 inh) | TDP2 confirm 74.1 | IN multimer up inactive | TRFRET interf inactive | LEDGF integ conf 74.3 | Alpha artifact inactive
O=C(Cc1ccccn1)N[C@@H]1C=C[C@H](CC(=O)N2CCCCC2)O[C@H]1CO	none (no result: MBD2 inh, UHRF1 binding, TDP2 absorb, LEDGF integ inh, NSD2 HMT inh)
C[n+]1cccc2cccc([O-])c21	TDP2 absorb 27.4, LEDGF integ inh 15.1, NSD2 HMT inh 103.2, Casp6 inh 52.0 | TDP2 confirm 28.4 | IN multimer up inactive | TRFRET interf inactive | LEDGF integ conf 53.6 | Alpha artifact inactive
O=c1[nH]c(Nc2ccccc2)cc2cc(Br)ccc12	TDP2 absorb 83, LEDGF integ inh 35, Casp6 inh 99 (no result: NSD2 HMT inh) | TDP2 confirm 58 | IN multimer up inactive | TRFRET interf inactive | LEDGF integ conf 58
O=C1O[C@@H](c2ccc(O)cc2)Cc2cccc(O)c21	none (no result: NSD2 HMT inh)
CCOC(=O)C1=C(C)N(c2ccccc2)C(=O)/C1=C\c1cccs1	none (no result: Casp6 inh)
COc1ccc(N2CC(C(=O)N/N=C/c3ccc([N+](=O)[O-])cc3)CC2=O)cc1 (stereo not drawn)	none
CC(=O)c1cccc(-c2ccc3c(=O)[nH]c(Nc4ccccc4)cc3c2)c1	TDP2 absorb 57, LEDGF integ inh 21, Casp6 inh 95 (no result: NSD2 HMT inh) | TDP2 confirm 52 | IN multimer up inactive | TRFRET interf inactive | LEDGF integ conf 71
Cc1[nH][nH]c(=O)c1C(c1ccc(-c2cccc(C(=O)O)c2)o1)c1c(C)[nH][nH]c1=O	TDP2 absorb 63.4, NSD2 HMT inh active, Casp6 inh 41.9 | TDP2 confirm 30.8 | Alpha artifact inactive
